# Results gathered from unrelated publications.
# Protocols differ between the studies behind these lines.
# Organism: Plasmodium falciparum
# Observed: parasite growth
SMILES,assay,test system,conditions,measurement,value
O=C(CNc1ccccc1N1CCCC1=O)Nc1ccc(Oc2ccccc2)cc1,,3D7,"72 h, blood stage",EC50,> 10000 nM
Cc1[nH]c(/C=C2\N=C(c3ccc[nH]3)C=C2OCc2ccccc2)cc1Cc1ccc(Cl)cc1,SYBR Green,D6,"72 h, blood stage",IC50,9.98 nM
CC(=O)[C@@]1(O)[C@H](O)C[C@H]2[C@@H]3CCC4=CC(=O)CC[C@]4(C)[C@H]3CC[C@@]21C,SYBR Green,3D7,blood stage,IC50,142 nM
Cc1ccc(Oc2ccc(NC(=O)C(C)(C)Nc3ccccc3N3CCCC3=O)cc2)cc1,,3D7,"72 h, blood stage",EC50,> 10000 nM
Cc1nnc(-c2ccc3ccn(CC(=O)Nc4ccccn4)c3c2)o1,,3D7,"72 h, blood stage",EC50,4250 to 4780 nM
Cc1ccc(N(C)c2ccc(NC(=O)CN(C)c3cc(F)ccc3N3CCCC3=O)cc2)cc1,,3D7,"72 h, blood stage",EC50,34 nM
COc1cc(/C=C/C(=O)C(=Cc2cccc(O)c2)C(=O)/C=C/c2ccc(O)c(OC)c2)ccc1O,,3D7,blood stage,EC50,1150 nM
COC1=C(OC)/C(=C/c2cc(-c3ccc(OC(F)(F)F)cc3)c(C)[nH]2)N=C1c1ccc[nH]1,SYBR Green,D6,"72 h, blood stage",IC50,521 nM
Cc1ccc(N(c2ccc(NC(=O)CN(C)c3ccccc3N3CCCC3=O)cc2)C(C)C)cc1,,3D7,"72 h, blood stage",EC50,5 nM
CC(C(=O)Nc1ccccc1Cl)n1ccc2ccc(-c3cnn(C)c3)cc21 (stereo not drawn),,3D7,"72 h, blood stage",EC50,1120 nM
Cc1[nH]c(/C=C2\N=C(c3ccc[nH]3)C3=C2OCCO3)cc1Cc1ccc(Cl)cc1,SYBR Green,D6,"72 h, blood stage",IC50,14.3 nM
CCCN(c1ccc(C)cc1)c1ccc(NC(=O)CN(C)c2ccccc2N2CCCC2=O)cc1,,3D7,"72 h, blood stage",EC50,10 nM
COC1=CC(c2ccc[nH]2)=N/C1=C\c1[nH]c(C(=O)O)cc1Cc1ccc(Cl)cc1,SYBR Green,D6,"72 h, blood stage",IC50,> 2500 nM
COc1cc(/C=C2\CC/C(=C\c3ccc(O)c(OC)c3)C2=O)ccc1O,,3D7,blood stage,EC50,250 nM
CC1=C(C)/C(=C/c2[nH]c(Cc3ccc(Cl)cc3)cc2Cc2ccc(Cl)cc2)N=C1c1ccc[nH]1,SYBR Green,D6,"72 h, blood stage",IC50,> 2500 nM
COc1ccnn1-c1ccccc1NCC(=O)Nc1ccc(Oc2ccc(C)cc2)cc1,,3D7,"72 h, blood stage",EC50,> 10000 nM
COC1=C(OC)/C(=C/c2[nH]c(Cc3ccc(OC(F)(F)F)cc3)cc2Cc2ccc(OC(F)(F)F)cc2)N=C1c1ccc[nH]1,SYBR Green,D6,"72 h, blood stage",IC50,85.9 nM
N=C(N)N/N=C/c1c(Cl)cccc1Cl,SYBR Green,3D7,blood stage,IC50,39.8 nM
CCN(c1ccc(C)cc1)c1ccc(NC(=O)CN(C)c2ccccc2N2CCCC2=O)cc1,,3D7,"72 h, blood stage",EC50,19 nM
Cn1cc(-c2ccc3ccn(CC(=O)Nc4ccccc4Cl)c3c2)c(C(F)(F)F)n1,,3D7,"72 h, blood stage",EC50,46 nM
COc1cc(/C=C/C(=O)C(=Cc2ccc(O)cc2)C(=O)/C=C/c2ccc(O)c(OC)c2)ccc1O,,3D7,blood stage,EC50,4350 nM
CCC1=C(CC)/C(=C/c2[nH]c(Cc3ccc(OC(F)(F)F)cc3)cc2Cc2ccc(OC(F)(F)F)cc2)N=C1c1ccc[nH]1,SYBR Green,D6,"72 h, blood stage",IC50,2040 nM
COc1cc(/C=C/C(=O)/C=C/c2ccc(O)c(OC)c2)ccc1O,,3D7,blood stage,EC50,150 nM
Cc1[nH]c(/C=C2\N=C(c3ccc[nH]3)C=C2OC(C)C)cc1Cc1ccc(Cl)cc1,SYBR Green,D6,"72 h, blood stage",IC50,3.75 nM
COc1cc(NC(C)CCCN)c2ncccc2c1 (stereo not drawn),,,"100 µM, gametocyte",inhibition,100%
CCN(CC)CCOc1ccc2c(c1)C(=O)c1cc(OCCN(CC)CC)ccc1-2,,NF54,blood stage,IC50,647 nM
C[C@H]1Cc2c([nH]c3cc(Cl)c(F)cc23)[C@@]2(N1)C(=O)Nc1ccc(Cl)cc12,,DD2,"72 h, blood stage",EC50,0.7 nM
COc1cc(/C=C/C(=O)C(=Cc2ccccc2)C(=O)/C=C/c2ccc(O)c(OC)c2)ccc1O,,3D7,blood stage,EC50,3790 nM
Cc1ccc(N(C)c2ccc(NC(=O)CN(C)c3ccccc3N3CCCC3=O)cc2)nc1,,3D7,"72 h, blood stage",EC50,4000 nM
CO[C@H]1C[C@H](O[C@@H]2/C(C)=C/C[C@@H]3C[C@@H](C[C@]4(CC[C@H](C)[C@@H](C5CCCCC5)O4)O3)OC(=O)[C@@H]3C=C(C)/C(=N/O)[C@H]4OC/C(=C\C=C\[C@@H]2C)[C@]43O)O[C@@H](C)[C@@H]1O,,NF54,blood stage,IC50,698 nM
